Laboratory results published in ChEMBL document CHEMBL3526048, “In vitro metabolism of rivoglitazone, a novel peroxisome proliferator-activated receptor γ agonist, in rat, monkey, and human liver microsomes and freshly isolated hepatocytes” (Drug Metab Dispos, 2011).

Assays:
[1] = Drug metabolism in rat hepatocytes assessed as formation of 3-(4-((6-methoxy-1-methyl-1H-benzo[d]imidazol-2-yl)methoxy)phenyl)-2-(methylsulfonyl)propanamide at 30 uM after 3 hrs by radio-HPLC/LC-MS/MS analysis in presence of NADPH-generating system/SAM; format: ADME, cell-based, Hepatocyte
[2] = molecular target: T1, UDP-glucuronosyltransferase 1A9 (Homo sapiens, UniProt O60656); assay: Activity of human UGT1A9 expressed in microsomes isolated from baculovirus infected insect cell assessed as enzyme-mediated (2S,3S,4S,5R,6R)-3,4,5-trihydroxy-6-(5-(4-((6-methoxy-1-methyl-1H-benzo[d]imidazol-2-yl)methoxy)benzyl)-2,4-dioxothiazolidin-3-yl)tetrahydro-2H-pyran-2-carboxylic acid formation at 20 uM after 4 hrs by radio-HPLC/LC-MS/MS analysis in presence of UDPGA; format: ADME
T1 sequence (O60656 whole entry): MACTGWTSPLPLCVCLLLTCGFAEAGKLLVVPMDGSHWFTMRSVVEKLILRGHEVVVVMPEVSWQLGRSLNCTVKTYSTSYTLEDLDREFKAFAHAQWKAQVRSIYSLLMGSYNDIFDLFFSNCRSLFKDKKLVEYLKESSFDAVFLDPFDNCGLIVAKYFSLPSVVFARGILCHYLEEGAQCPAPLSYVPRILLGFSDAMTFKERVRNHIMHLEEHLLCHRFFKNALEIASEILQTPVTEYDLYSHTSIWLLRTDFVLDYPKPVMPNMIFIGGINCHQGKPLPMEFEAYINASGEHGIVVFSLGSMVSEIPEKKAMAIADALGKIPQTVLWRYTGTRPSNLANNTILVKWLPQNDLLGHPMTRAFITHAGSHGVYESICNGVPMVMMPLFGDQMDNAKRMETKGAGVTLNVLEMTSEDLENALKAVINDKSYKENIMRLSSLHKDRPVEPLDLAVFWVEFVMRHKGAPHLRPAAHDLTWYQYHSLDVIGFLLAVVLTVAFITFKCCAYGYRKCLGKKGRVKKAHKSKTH

Cytochrome P450 2C9 [3] = molecular target: T2, Cytochrome P450 2C9 (Homo sapiens, UniProt P11712); assay: Activity of human CYP2C9 expressed in microsomes isolated from baculovirus infected insect cell assessed as enzyme-mediated (2S,3S,4S,5R,6R)-6-((1-carboxy-2-(4-((6-methoxy-1-methyl-1H-benzo[d]imidazol-2-yl)methoxy)phenyl)ethylthio)carbonylamino)-3,4,5-trihydroxytetrahydro-2H-pyran-2-carboxylic acid formation at 20 uM after 2 hrs by radio-HPLC/LC-MS/MS analysis in presence of NADPH-generating system/SAM; format: ADME
T2 sequence (P11712 whole entry): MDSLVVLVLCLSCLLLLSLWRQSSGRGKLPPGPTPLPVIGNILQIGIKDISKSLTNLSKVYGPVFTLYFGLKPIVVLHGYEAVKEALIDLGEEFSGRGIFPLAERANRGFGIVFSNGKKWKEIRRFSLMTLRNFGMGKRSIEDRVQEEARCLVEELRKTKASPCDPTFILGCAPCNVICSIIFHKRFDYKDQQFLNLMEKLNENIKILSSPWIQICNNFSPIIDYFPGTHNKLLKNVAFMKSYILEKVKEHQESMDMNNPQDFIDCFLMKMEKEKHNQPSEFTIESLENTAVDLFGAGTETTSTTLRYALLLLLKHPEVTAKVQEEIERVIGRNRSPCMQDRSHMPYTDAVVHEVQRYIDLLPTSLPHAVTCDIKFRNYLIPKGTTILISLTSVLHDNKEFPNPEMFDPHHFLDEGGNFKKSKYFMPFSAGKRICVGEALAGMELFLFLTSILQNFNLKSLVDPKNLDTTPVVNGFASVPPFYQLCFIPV

[4] = molecular target: T3, UDP-glucuronosyltransferase 2B7 (Homo sapiens, UniProt P16662); assay: Activity of human UGT2B7 expressed in microsomes isolated from baculovirus infected insect cell assessed as enzyme-mediated 2-amino-3-((1-carboxy-2-(4-((6-methoxy-1-methyl-1H-benzo[d]imidazol-2-yl)methoxy)phenyl)ethyl)disulfanyl)propanoic acid formation at 20 uM after 4 hrs by radio-HPLC/LC-MS/MS analysis in presence of UDPGA and UDPGA/SAM; format: ADME
T3 sequence (P16662 whole entry): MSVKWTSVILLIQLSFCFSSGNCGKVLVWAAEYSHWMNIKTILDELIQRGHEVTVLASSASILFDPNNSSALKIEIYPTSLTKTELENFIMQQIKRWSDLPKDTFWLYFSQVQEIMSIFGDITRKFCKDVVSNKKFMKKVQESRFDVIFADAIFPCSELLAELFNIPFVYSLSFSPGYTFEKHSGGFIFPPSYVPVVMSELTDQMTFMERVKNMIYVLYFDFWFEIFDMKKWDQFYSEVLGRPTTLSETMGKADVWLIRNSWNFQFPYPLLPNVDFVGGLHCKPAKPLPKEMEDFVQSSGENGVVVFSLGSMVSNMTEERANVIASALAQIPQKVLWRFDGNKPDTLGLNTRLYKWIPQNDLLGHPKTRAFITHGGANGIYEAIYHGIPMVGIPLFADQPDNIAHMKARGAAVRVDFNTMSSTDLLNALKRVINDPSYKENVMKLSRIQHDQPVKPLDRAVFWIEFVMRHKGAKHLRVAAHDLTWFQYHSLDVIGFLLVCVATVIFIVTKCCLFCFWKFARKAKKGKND

[5] = molecular target: T1, UDP-glucuronosyltransferase 1A9; assay: Activity of human UGT1A9 expressed in microsomes isolated from baculovirus infected insect cell assessed as enzyme-mediated (2S,3S,4S,5R,6R)-6-((1-carboxy-2-(4-((6-methoxy-1-methyl-1H-benzo[d]imidazol-2-yl)methoxy)phenyl)ethylthio)carbonylamino)-3,4,5-trihydroxytetrahydro-2H-pyran-2-carboxylic acid formation at 20 uM after 4 hrs by radio-HPLC/LC-MS/MS analysis in presence of UDPGA; format: ADME
Cytochrome P450 2D6 = Cytochrome P450 2D6 (Homo sapiens, UniProt P10635); assay: (§1) Activity of human CYP2D6 expressed in microsomes isolated from baculovirus infected insect cell assessed as enzyme-mediated 5-(4-((6-methoxy-1H-benzo[d]imidazol-2-yl)methoxy)benzyl)thiazolidine-2,4-dione formation at 20 uM after 2 hrs by radio-HPLC/LC-MS/MS analysis in presence of NADPH-generating system and NADPH-generating system/SAM; format: ADME
Sequence of Cytochrome P450 2D6 (P10635 whole entry): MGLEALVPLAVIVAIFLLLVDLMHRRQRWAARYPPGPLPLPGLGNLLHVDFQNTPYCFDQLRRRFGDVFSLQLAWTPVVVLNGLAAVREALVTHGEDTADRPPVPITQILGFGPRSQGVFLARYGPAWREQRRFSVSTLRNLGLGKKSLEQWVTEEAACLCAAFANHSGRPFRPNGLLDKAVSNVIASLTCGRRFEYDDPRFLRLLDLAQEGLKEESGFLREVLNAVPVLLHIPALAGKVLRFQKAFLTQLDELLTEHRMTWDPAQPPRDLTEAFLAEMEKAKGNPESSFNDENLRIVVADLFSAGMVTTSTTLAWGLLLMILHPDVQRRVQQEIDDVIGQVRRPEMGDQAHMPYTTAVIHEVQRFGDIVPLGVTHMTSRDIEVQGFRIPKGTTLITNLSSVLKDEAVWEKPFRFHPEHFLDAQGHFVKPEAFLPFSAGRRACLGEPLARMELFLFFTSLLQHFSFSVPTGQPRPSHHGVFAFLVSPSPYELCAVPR

Cytochrome P450 3A4 = Cytochrome P450 3A4 (Homo sapiens, UniProt P08684); assay: Activity of human CYP3A4 expressed in microsomes isolated from baculovirus infected insect cell assessed as enzyme-mediated 2-hydroxy-3-(4-((6-methoxy-1-methyl-1H-benzo[d]imidazol-2-yl)methoxy)phenyl)propanamide formation at 20 uM after 2 hrs by radio-HPLC/LC-MS/MS analysis in presence of NADPH-generating system and NADPH-generating system/SAM; format: ADME
Sequence of Cytochrome P450 3A4 (P08684 whole entry): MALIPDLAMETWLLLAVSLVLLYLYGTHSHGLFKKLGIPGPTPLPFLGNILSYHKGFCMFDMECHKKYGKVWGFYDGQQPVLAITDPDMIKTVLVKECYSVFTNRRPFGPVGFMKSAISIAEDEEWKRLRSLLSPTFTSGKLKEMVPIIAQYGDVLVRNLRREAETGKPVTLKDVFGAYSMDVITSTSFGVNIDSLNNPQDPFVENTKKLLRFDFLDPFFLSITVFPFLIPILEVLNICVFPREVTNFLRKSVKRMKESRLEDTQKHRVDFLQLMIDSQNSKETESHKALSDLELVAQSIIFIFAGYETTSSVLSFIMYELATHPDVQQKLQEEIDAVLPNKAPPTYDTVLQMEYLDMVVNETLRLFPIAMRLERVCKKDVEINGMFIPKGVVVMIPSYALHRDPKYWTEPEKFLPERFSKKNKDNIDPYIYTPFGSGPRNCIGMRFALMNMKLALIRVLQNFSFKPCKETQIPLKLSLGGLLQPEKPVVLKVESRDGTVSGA

[6] = Drug metabolism in rat hepatocytes assessed as formation of 3-(4-((6-methoxy-1-methyl-1H-benzo[d]imidazol-2-yl)methoxy)phenyl)-2-(methylthio)propanamide at 30 uM after 3 hrs by radio-HPLC/LC-MS/MS analysis in presence of NADPH-generating system/SAM; format: ADME, cell-based, Hepatocyte
Cytochrome P450 2C9 [7] = molecular target: T2, Cytochrome P450 2C9; assay: as §1, with “CYP2C9” for “CYP2D6”; format: ADME
Cytochrome P450 2C19 = Cytochrome P450 2C19 (Homo sapiens, UniProt P33261); assay: Activity of human CYP2C19 expressed in microsomes isolated from baculovirus infected insect cell assessed as enzyme-mediated 2-mercapto-3-(4-((6-methoxy-1-methyl-1H-benzo[d]imidazol-2-yl)methoxy)phenyl)propanamide formation at 20 uM after 2 hrs by radio-HPLC/LC-MS/MS analysis in presence of NADPH-generating system and NADPH-generating system/SAM; format: ADME
Sequence of Cytochrome P450 2C19 (P33261 whole entry): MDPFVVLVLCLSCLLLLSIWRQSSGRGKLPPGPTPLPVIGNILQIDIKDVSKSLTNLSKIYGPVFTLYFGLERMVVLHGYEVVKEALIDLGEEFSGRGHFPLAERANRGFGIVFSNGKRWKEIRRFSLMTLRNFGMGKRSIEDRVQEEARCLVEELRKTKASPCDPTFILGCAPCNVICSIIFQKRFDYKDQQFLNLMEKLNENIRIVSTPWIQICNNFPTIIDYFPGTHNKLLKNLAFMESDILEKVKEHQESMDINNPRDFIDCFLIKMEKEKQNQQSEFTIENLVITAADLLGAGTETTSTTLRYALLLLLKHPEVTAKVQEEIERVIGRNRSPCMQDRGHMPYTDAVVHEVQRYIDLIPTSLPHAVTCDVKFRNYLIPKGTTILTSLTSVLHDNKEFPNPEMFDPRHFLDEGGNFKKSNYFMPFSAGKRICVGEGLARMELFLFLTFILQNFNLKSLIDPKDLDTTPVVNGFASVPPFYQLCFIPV
Outline: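 Baculovirus/insect-cell microsomes expressing single human CYPs, 1 mg/ml protein, with 50 mM potassium phosphate (pH 7.4) or 100 mM Tris-HCl (pH 7.5). NADPH-generating system: 2 mM NADP⁺, 20 mM glucose 6-phosphate, 2 units/ml G6PDH, 10 mM MgCl₂. [¹⁴C]rivoglitazone at 20 μM, 2 h at 37°C with shaking. Control used insect-cell control supersomes. Stopped with acetonitrile; supernatant concentrated under nitrogen; metabolites analysed by radio-HPLC, LC-MS and LC-MS/MS.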

[8] = Drug metabolism in cynomolgus monkey liver microsomes assessed as formation of (2S,3S,4S,5R,6R)-3,4,5-trihydroxy-6-(5-(4-((6-methoxy-1-methyl-1H-benzo[d]imidazol-2-yl)methoxy)benzyl)-2,4-dioxothiazolidin-3-yl)tetrahydro-2H-pyran-2-carboxylic acid at 20 uM after 4 hrs by radio-HPLC/LC-MS/MS analysis in presence of UDPGA and UDPGA/SAM; format: ADME, Macaca fascicularis
Cytochrome P450 2C9 [9] = molecular target: T2, Cytochrome P450 2C9; assay: Activity of human CYP2C9 expressed in microsomes isolated from baculovirus infected insect cell assessed as enzyme-mediated 3-(4-((6-methoxy-1-methyl-1H-benzo[d]imidazol-2-yl)methoxy)phenyl)-2-(methylthio)propanoic acid formation at 20 uM after 2 hrs by radio-HPLC/LC-MS/MS analysis in presence of NADPH-generating system/SAM and UDPGA/SAM; format: ADME
Cytochrome P450 2C9 [10] = molecular target: T2, Cytochrome P450 2C9; assay: Activity of human CYP2C9 expressed in microsomes isolated from baculovirus infected insect cell assessed as enzyme-mediated 5-(4-((6-hydroxy-1-methyl-1H-benzo[d]imidazol-2-yl)methoxy)benzyl)thiazolidine-2,4-dione formation at 20 uM after 2 hrs by radio-HPLC/LC-MS/MS analysis in presence of NADPH-generating system and NADPH-generating system/SAM; format: ADME

- Drug metabolism [1]: metabolite_detected
- Drug metabolism [2]: metabolite_not_detected
- Drug metabolism (Cytochrome P450 2C9 [3]): metabolite_not_detected
- Drug metabolism [4]: metabolite_not_detected
- Drug metabolism [5]: metabolite_not_detected
- Drug metabolism (Cytochrome P450 2D6): metabolite_detected
- Drug metabolism (Cytochrome P450 3A4): metabolite_detected
- Drug metabolism [6]: metabolite_detected
- Drug metabolism (Cytochrome P450 2C9 [7]): metabolite_detected
- Drug metabolism (Cytochrome P450 2C19): metabolite_detected
- Drug metabolism [8]: metabolite_detected
- Drug metabolism (Cytochrome P450 2C9 [9]): metabolite_not_detected
- Drug metabolism (Cytochrome P450 2C9 [10]): metabolite_detected
Compound: COc1ccc2nc(COc3ccc(C[14CH]4SC(=O)NC4=O)cc3)n(C)c2c1.Cl (racemic)
